Measurements of several laboratories.
Compare with care: the assays were run in different laboratories. pIC50: −log10 of the molar value.
Cell line: HeLa
Observed: cell growth or viability

`Cc1ccn2c(C(=O)N3CCN(Cc4cn(-c5ccc(F)c(Cl)c5)nn4)CC3)c(C)nc2c1` has a CC50 of greater than 100 µM (resazurin).
The pIC50 of `COc1cc2nnn(S(=O)(=O)c3ccc(N(C)C)cc3)c2cc1OC` is reported as 4.26 (XTT; 72 h).
`CC(=O)O[C@H]1C(=O)[C@@]2(C)[C@H]([C@H](OC(=O)c3ccccc3)[C@]3(O)C[C@H](OC(=O)[C@H](O)[C@@H](NC(=O)c4ccccc4)c4ccccc4)C(C)=C1C3(C)C)[C@]1(OC(C)=O)CO[C@@H]1C[C@@H]2O` gave a pIC50 of 5.32 (MTT; 48 h).
For `COc1ccc(NS(=O)(=O)c2ccc(N)cc2)cc1OC`, the pIC50 was less than 4.00 (XTT; 72 h).
The CC50 of `CCCCCCCCCc1cn(CCN2CCN(C(=O)c3c(C)nc4cc(C)ccn34)CC2)nn1` is reported as 62.7 µM (resazurin).
`COc1ccc(S(=O)(=O)Nc2cc(C#N)ccc2OS(=O)(=O)c2ccc(OC)cc2)cc1` has a pIC50 of 4.11 (XTT; 72 h).
With `COC(=O)CNC(=O)C(=O)OC` the CC50 was greater than 1000 µM.
`CCOP(=O)(OCC)[C@@H]1C[C@H](n2cc(-c3ccccn3)nn2)ON1C` has a CC50 of greater than 250 µM (72 h).
With `CNc1ccc(S(=O)(=O)Nc2ccc(OC)nc2)cc1` the pIC50 was less than 4.00 (XTT; 72 h).
`Cc1ccc(-n2cc(CN3CCN(C(=O)c4c(C)nc5ccc(Cl)cn45)CC3)nn2)cc1C` has a CC50 of greater than 100 µM (resazurin).
`COc1cc(NS(=O)(=O)c2ccc([N+](=O)[O-])cc2)cc(OC)c1` gave a pIC50 of less than 4.00 (XTT; 72 h).
The CC50 of `CCOP(=O)(OCC)[C@@H]1C[C@@H](n2cc(Cn3ccc(NC(C)=O)nc3=O)nn2)ON1C` (racemic) is reported as greater than 250 µM (72 h).
The CC50 of `Cc1ccn2c(C(=O)N3CCN(Cc4cn(-c5ccccc5)nn4)CC3)c(C)nc2c1` is reported as greater than 100 µM (resazurin).
With `CCOP(=O)(OCC)[C@@H]1C[C@H](n2cc(-c3nccn3C)nn2)ON1C` the CC50 was greater than 250 µM (72 h).
`Cc1nc2ccc(Cl)cn2c1C(=O)N1CCN(Cc2cn(-c3cccc([N+](=O)[O-])c3)nn2)CC1` has a CC50 of greater than 100 µM (resazurin).
The CC50 of `CCOP(=O)(OCC)[C@@H]1C[C@H](n2cc(C(=O)OC)nn2)ON1C` (relative stereo) is reported as greater than 250 µM (72 h).
With `CCCCCCCCCc1cn(CCN2CCN(C(=O)c3c(C)nc4ccc(Cl)cn34)CC2)nn1` the CC50 was greater than 100 µM (resazurin).
`COc1ccc(OC)c(NS(=O)(=O)c2ccc(OC)c([N+](=O)[O-])c2)c1` gave a pIC50 of less than 4.00 (XTT; 72 h).
The CC50 of `CCOP(=O)(OCC)[C@@H]1C[C@H](n2cc(Cn3cnc4c(N)ncnc43)nn2)ON1C` (relative stereo) is reported as no less than 250 µM (72 h).
